The test system of data set [1] is Escherichia coli. Kind of data set: Antibacterial activity against Escherichia coli JW0451 containing lesion in acrB locus assessed as growth inhibition at 12.5 ug/mL after 16 to 20 hrs by broth dilution method. Type of data set: functional, organism-based. The gist of the method: (§1)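 E. coli BW25113 (wild type) and JW0451 (ΔacrB) tested by broth dilution in cation-adjusted Mueller Hinton II, ~1×10^3 cfu, 16–20 h. Growth shown with resazurin. Checkerboard combination with the efflux inhibitor PAβN in the wild type.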

The next data set deals with Pseudomonas aeruginosa. The data set can be described thus: Antibacterial activity against Pseudomonas aeruginosa ATCC 9028 assessed as growth inhibition at 0.8 to 100 ug/mL after 16 to 20 hrs by resazurin dye-based assay. Type of data set: functional, organism-based. The gist of the method: (§2)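 Broth microdilution. Test article from 1 μL DMSO in 50 μL cation-adjusted Mueller Hinton II (bacteria) or RPMI 1640 (fungi), plus ~1×10^3 cfu inoculum in the same medium. Incubated 16–20 h at 30–37 °C (48 h for fungi). MIC scored visually as the first well without growth; resazurin added for imaging.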
A general note: Alamar Blue is a resazurin reagent that responds to reducing activity.

Data set [2] deals with Escherichia coli. The data set can be described thus: Antibacterial activity against Escherichia coli K-12 assessed as growth inhibition at 0.8 to 100 ug/mL after 16 to 20 hrs by resazurin dye-based assay. The format is functional, organism-based. The method, boiled down: as §2
Data set [3] relates to Staphylococcus aureus. Kind of data set: Antibacterial activity against community-acquired methicillin-resistant Staphylococcus aureus USA500 assessed as growth inhibition at 0.8 to 100 ug/mL after 16 to 20 hrs by resazurin dye-based assay. The format is functional, organism-based. The gist of the method:
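Broth microdilution. Inoculum from overnight liquid cultures or 2-day colonies, ~1 × 10^3 cfu per well. Compound in DMSO added to cation-adjusted Mueller Hinton II broth (bacteria) or RPMI 1640 (fungi). Incubated at 30–37 °C for 16–20 h, or 48 h for fungi.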

For data set [4], the system named is Staphylococcus aureus. The data set can be described thus: Antibacterial activity against methicillin-sensitive Staphylococcus aureus ATCC 6538 assessed as growth inhibition at 0.8 to 100 ug/mL after 16 to 20 hrs by resazurin dye-based assay. The format is functional, organism-based. The method, boiled down: as §2
Data set [5] has as its system Bacillus subtilis. The data set can be described thus: Antibacterial activity against Bacillus subtilis 168 assessed as growth inhibition after 16 to 20 hrs by resazurin dye-based assay. Type of data set: functional. To be noted: subsp. subtilis str. 168. The gist of the method: as §2
The subject of data set [6] is Bacillus subtilis. The data set can be described thus: Antibacterial activity against Bacillus subtilis HM489 assessed as growth inhibition at 1.7 ug/mL after 16 to 20 hrs by resazurin dye-based assay. Type of data set: functional, organism-based. The method, boiled down: as §2
In data set [7] the target is T1, L-aminoadipate-semialdehyde dehydrogenase-phosphopantetheinyl transferase (Homo sapiens) (UniProt Q9NRN7).
T1 sequence (whole entry): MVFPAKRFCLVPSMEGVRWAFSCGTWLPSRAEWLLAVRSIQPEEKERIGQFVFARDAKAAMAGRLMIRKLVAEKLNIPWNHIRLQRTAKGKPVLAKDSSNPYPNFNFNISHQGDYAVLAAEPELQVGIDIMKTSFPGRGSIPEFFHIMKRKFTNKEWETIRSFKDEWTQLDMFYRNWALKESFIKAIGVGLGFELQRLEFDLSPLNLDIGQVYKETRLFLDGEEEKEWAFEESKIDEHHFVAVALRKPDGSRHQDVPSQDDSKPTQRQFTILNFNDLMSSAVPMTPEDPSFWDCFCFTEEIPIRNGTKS
The data set can be described thus: Inhibition of human PPTase up to 125 uM by gel-based fluorescence assay.

Data set [8] can be described thus: Protein binding in plasma (unknown origin) by equilibrium dialysis. Type of data set: ADME, cell-free. (In equilibrium dialysis free small molecules cross a membrane that holds back macromolecules.)
For data set [9], the system named is Staphylococcus aureus. The data set can be described thus: Antibacterial activity against Staphylococcus aureus BK2395 in Swiss Webster mouse septicemia model assessed as increase in survival at 30 mg/kg, ip administered 4 to 48 hrs measured 3 times daily for 14 days relative to vehicle-treated control. Type of data set: functional, organism-based. Also on record: dose 30 mg/kg. The gist of the method: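 MRSA USA500 strain BK2395 used in a mouse sepsis model. Treated animals compared with vehicle, with vancomycin as a reference treatment; survival monitored.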

Another data set relates to Mus musculus. The data set can be described thus: Toxicity in CD-1 mouse at 30 mg/kg, ip measured over 24 hrs. The format is organism-based. Also on record: dose 30 mg/kg, route intraperitoneal. The note with it: in vivo. The method, boiled down:
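Male CD1 mice, 6–8 weeks old, given 30 mg/kg ip in 5% DMSO/10% Solutol/water. Clinical observations recorded over 24 h.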

Data set [10] is described as follows: Clearance in CD-1 mouse at 3 mg/kg, iv. Type of data set: ADME, organism-based. Further details: dose 3 mg/kg, route intravenous. To be noted: in vivo. The method, boiled down:
(§3)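 Male CD1 mice, 6–8 weeks old. Dosed iv at 3 mg/kg or ip at 30 mg/kg as a solution in 5% DMSO/10% Solutol in water. Plasma sampled in triplicate at eight time points over 24 h.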

The nature of data set [11]: AUC (infinity) in CD-1 mouse at 3 mg/kg, iv. Also on record: time infinity, dose 3 mg/kg, route intravenous. The format is ADME, organism-based. To be noted: plasma. The gist of the method: as §3
The nature of data set [12]: Cmax in CD-1 mouse at 30 mg/kg, ip. Further details: dose 30 mg/kg, route intraperitoneal. The note with it: in vivo. Type of data set: ADME, organism-based. The method, boiled down:
as §3

In data set [13] the test system is Liver microsome. The data set can be described thus: Drug metabolism in human liver microsomes assessed as GSH adduct formation at 50 uM after 60 mins by LC-MS/MS analysis in presence of NADPH. Type of data set: ADME. The note with it: 1 h. In general terms: Liver microsomes are a subcellular fraction often used to study metabolism.
A short description of data set [14]: Metabolic stability in mouse plasma at 2 hrs. Type of data set: ADME, cell-free. To be noted: read-out: Stability. The gist of the method:
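Compound incubated in mouse plasma; stability measured at 2 h (Pharmaron).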

Data set [15] has as its system Liver microsome. Kind of data set: Half life in rat liver microsomes in presence of NADPH. The format is ADME. The method, boiled down: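 Liver microsomes from mouse or rat incubated with compound in the presence of NADPH. Mouse assay done at Pharmaron.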
Data set [16] deals with Bacillus subtilis. The data set can be described thus: Antibacterial activity against Bacillus subtilis OKB105 assessed as effect on cellular density at 0.53 to 1.1 ug/mL after 28 hrs. The format is functional, organism-based. The method, boiled down: (§4)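 B. subtilis OKB105 cultured with compound at 0.53 or 1.1 µg/mL against a vehicle control. Culture density and surfactin titer sampled periodically over 28 h.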

Data set [17] relates to Bacillus subtilis. The data set can be described thus: Antibacterial activity against Bacillus subtilis OKB105 assessed as effect on doubling time in log phase at 0.53 to 1.1 ug/mL after 28 hrs. Type of data set: functional, organism-based. The method, boiled down: as §4
For data set [18], the system named is Bacillus subtilis. The data set can be described thus: Antibacterial activity against Bacillus subtilis OKB105 assessed as inhibition of surfactin production at 1.1 ug/mL after 28 hrs by LC-MS analysis relative to vehicle-treated control. The note with it: OKB105, 28 h. Type of data set: functional. The method, boiled down: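 B. subtilis OKB105 cultures grown with sublethal compound concentrations. Culture growth and surfactin titer measured periodically over 28 h; titer expressed relative to vehicle control.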

The test system of data set [19] is Escherichia coli. Kind of data set: Antibacterial activity against wild type Escherichia coli BW25113 assessed as growth inhibition at 1.8 to 250 ug/mL after 16 to 20 hrs by broth dilution method in presence of AcrAB-TolC inhibitor phenylarginine-beta-napthamide. Type of data set: functional. The gist of the method:
as §1

≈ marks a conversion by molar mass, not a printed value. Calls of active or inactive are those of the source. The rule behind the calls is not given here.

As usually defined, the MIC is the lowest concentration found to suppress growth. In general, inhibition refers to how much of the control response was suppressed. As usually defined, the clearance is the rate of elimination divided by the concentration. Read a low clearance as inefficient removal. The AUC(0-inf) is the area under the concentration-time curve extrapolated to infinity. By Cmax is commonly meant the highest concentration seen after dosing. For the compound `COc1ccnc(NC(=S)N2CCN(c3ncc(C(F)(F)F)cc3Cl)CC2)c1`, the “growth inhibition (GI)” value in the data set with Escherichia coli [1], with Staphylococcus aureus [3], in the data set with Staphylococcus aureus [4], in the data set with Bacillus subtilis [6] and in the data set on Escherichia coli [19] was “Active” throughout. In addition, the “growth inhibition (GI)” value in the data set on Pseudomonas aeruginosa and in the data set on Escherichia coli [2] was “inactive” each time. Also, the MIC in the data set on Bacillus subtilis [5] was 2 µg/mL (≈ 4.63 µM). For the same compound, the inhibition result in data set [7] is “inactive”. In data set [8], this compound showed a PPB of 98.6%. For the same compound, the result in the data set on Staphylococcus aureus [9], in the data set with Bacillus subtilis [16] and in the data set on Bacillus subtilis [17] was inactive. Besides, the Activity result with Mus musculus is reported as “Non-toxic”. For the same compound, the clearance in data set [10] is 7.2 mL/min/kg. Also, the AUC(0-inf) in data set [11] came out at 6980 ng·h/mL. Further, the maximum concentration (Cmax) in [12] worked out at 17600 ng/mL. Further, the Drug metabolism entry in the data set on Liver microsome [13] is on record as “Not Active”. Further, the remaining at 2 h in data set [14] came to 100%. Moreover, in the data set on Liver microsome [15], the t1/2 is greater than 30 min. For the same compound, the inhibition at 1.1 µg/mL in the data set with Bacillus subtilis [18] was found to be 41%.

For the origin of these results see ChEMBL document CHEMBL3124880, “4-(3-Chloro-5-(trifluoromethyl)pyridin-2-yl)-N-(4-methoxypyridin-2-yl)piperazine-1-carbothioamide (ML267), a potent inhibitor of bacterial phosphopantetheinyl transferase that attenuates secondary metabolism and thwarts bacterial growth” (J Med Chem, 2014).
